Rows were chosen to be rich in hits. Some 1.8% of all compounds tested hit in one or more screens of this group.
CHRM5 agonist: CHRM5 agonism in calcium assay. AID 624037. activation, % at 3 µM. CHO-K1 hM5 cells, Fluo-8 calcium fluorescence; 0% DMSO wells, 100% maximal acetylcholine response. actives 0.19% (n = 360,000). P08912;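 active means activation above the run's mean over test compounds plus 3 SD, cut at about 23% in these data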;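 further: signal is peak over basal fluorescence ratio across the kinetic read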
Target sequence (P08912 whole entry, looked up): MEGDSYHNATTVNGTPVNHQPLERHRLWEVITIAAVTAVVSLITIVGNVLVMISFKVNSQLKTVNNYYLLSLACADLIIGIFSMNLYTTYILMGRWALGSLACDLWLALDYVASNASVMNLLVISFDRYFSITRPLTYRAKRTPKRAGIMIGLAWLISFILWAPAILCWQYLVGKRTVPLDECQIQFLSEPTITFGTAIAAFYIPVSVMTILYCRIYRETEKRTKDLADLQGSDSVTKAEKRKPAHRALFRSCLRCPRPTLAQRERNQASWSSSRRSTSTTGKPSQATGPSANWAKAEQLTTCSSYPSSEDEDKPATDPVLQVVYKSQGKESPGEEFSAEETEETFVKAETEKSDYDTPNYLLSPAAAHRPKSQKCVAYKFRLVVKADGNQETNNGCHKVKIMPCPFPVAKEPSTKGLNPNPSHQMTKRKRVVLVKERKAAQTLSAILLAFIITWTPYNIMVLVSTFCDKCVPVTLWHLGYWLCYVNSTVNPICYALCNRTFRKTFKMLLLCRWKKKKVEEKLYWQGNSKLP
CHRM5 antagonist: antagonists of human muscarinic M5 receptor (CHRM5); P08912; actives 0.59% (n = 360,000); inhibition, % at 3 µM; CHO-hM5 cells, Fluo-8 calcium fluorescence, ACh EC80; AID 624040;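 active means inhibition above a per-plate cutoff, the mean of that plate's test compounds plus 3 SD, cut at about 27% in these data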;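 further: 0% = acetylcholine EC80 with DMSO and 100% = DMSO without agonist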
M4 antag: CHRM4 antagonism in calcium assay | P08173 | CHO-hM4 cells, ACh EC80, Fluo-8 calcium fluorescence | inhibition, % at 3 µM | actives 0.73% (n = 360,000) | AID 624125;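 active means inhibition above its plate's cutoff, the mean inhibition of sample wells plus 3 SD, cut at about 27% in these data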;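 further: 0% = acetylcholine EC80 with DMSO and 100% = DMSO without agonist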
M4 ag: agonists of human muscarinic M4 receptor (CHRM4); AID 624127; actives 0.14% (n = 360,000); activation, % at 3 µM; CHO-K1 hM4/Gqi5, Fluo-8 calcium fluorescence; vehicle 0%, full acetylcholine response 100%;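 active means activation above the run mean over all test wells plus 3 SD, cut at about 32% in these data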;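 further: peak over basal fluorescence ratio per well then scaled between controls; 0% = DMSO wells and 100% = acetylcholine at EC100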
M5 PAM: CHRM5 positive allosteric modulation. P08912. CHO-K1 hM5, Fluo-8 calcium, ACh EC20 PAM; 0% = ACh EC20, 100% = ACh EC100. activation, % at 3 µM. actives 0.3% (n = 360,000). AID 624038;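 active means activation above the run cutoff, the mean activation of all test compounds plus 3 SD, cut at about 18% in these data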
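system = human M5 receptor in CHO-K1 cells | reagent = EC20 acetylcholine as agonist stimulus | compound dosing = single-point, 3 µM nominal | incubation = Fluo-8 loading 80 min at 37 °C plus 30 min room temperature | detection = Fluo-8 calcium dye fluorescence, kinetic read | benchmarks = low control EC20 acetylcholine (0%), high control EC100 acetylcholine (100%)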
M4 PAM: CHRM4 positive allosteric modulation. actives 0.4% (n = 360,000). CHO-K1 hM4/Gqi5, Fluo-8 calcium fluorescence, ACh EC20; 0% = ACh EC20, 100% = maximal ACh. activation, % at 3 µM;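 active means activation above its plate's cutoff, the mean activation of sample wells plus 3 SD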
* hit, by the source's call; ! = not confirmed by another sample.

SMILES | CHRM5 agonist | CHRM5 antagonist | M4 antag | M4 ag | M5 PAM | M4 PAM
O=C(O)c1ccc(CNCc2cccc(Cl)c2Cl)cc1 | -4.2 | -13.2 | -5.1 | 2.2 | 15.3 | 27.6*
O=C(O)c1ccc(N/N=C/c2cccc(F)c2)cc1 | 2.3 | 4.7 | -3.0 | 5.1 | -4.8 | 2.8
COc1ccc(NC2=CC(=O)CC(c3ccc(C)cc3)C2)c(OC)c1 (configuration not stated) | -1.4 | 4.6 | -1.9 | 1.2 | 5.0 | 23.4*
CCOc1ccc(NC(=O)C2CCN(C(=O)C3CC(=O)N(c4ccc(C)cc4)C3)CC2)cc1 (configuration not stated) | -3.0 | -2.5 | -7.6 | 1.1 | 1.8 | 19.3*
CC(C)CNC(=O)CCc1nc(-c2ccccc2)no1 | -0.3 | 1.1 | -8.8 | 1.8 | 4.5 | 16.4
CCNc1nc(NC(C)C)nc(NS(=O)(=O)c2ccc(N)cc2)n1 | 3.1 | 2.5 | -17.1 | 1.4 | -0.1 | 29.8*
CCCCCCCCCn1c2c(c(=N)c3c1CCC3)CCCC2 | -2.0 | 58.2* | 63.3* | 19.9 | -15.6 | -20.2
COc1ccccc1CCNC(=O)Cn1c(=O)oc2ccccc21 | -3.2 | 39.9* | 2.9 | 4.0 | -13.9 | -1.9
CCN1CCN(CNC(=O)c2cnccn2)CC1 | -1.7 | 4.7 | -1.0 | 0.7 | 20.7* | 19.1
COc1ccccc1NC1=CC(=O)CC(c2ccccc2)C1 (configuration not stated) | -1.9 | 6.4 | 9.5 | 1.7 | -1.7 | 0.9
C/C(=N\NC(=O)c1cccc(N/N=C(\C)c2ccc([N+](=O)[O-])cc2)c1)c1ccc([N+](=O)[O-])cc1 | 1.7 | -2.2 | 7.1 | 0.6 | 0.3 | 8.4
CC1CCC(C(C)C)C(OCC(O)C[N+]2(C)CCCCC2)C1 (configuration not stated) | -13.2 | 4.2 | 8.6 | 0.7 | -13.8 | -19.0
O=C(NC1CC2CCC(C1)N2Cc1ccccc1)c1ccccc1Br (configuration not stated) | -7.1 | -1.4 | 2.3 | 0.2 | -1.4 | -6.3
O=C(c1cccs1)N1CCN=C1SCc1cccnc1 | 7.9 | 21.6 | -6.6 | 2.9 | 19.7* | 12.5
CN(C(=O)CN1C(=O)/C(=C/c2ccc(F)cc2)SC1=S)C1CCS(=O)(=O)C1 (configuration not stated) | -0.8 | 5.4 | 2.6 | 0.9 | 8.8 | 7.8
CCOC(=O)C1CCN(c2ncnc3c2cnn3-c2ccc(Cl)cc2)CC1 | 0.5 | -14.1 | -3.3 | 1.2 | 19.2* | 3.7
O=C1c2ccccc2C(Nc2ccc(Cl)cn2)N1c1ccccn1 (configuration not stated) | -1.7 | 3.7 | -12.7 | 0.0 | -1.2 | 18.4*
COc1ccc(C(=O)OCC(=O)NCCCc2ccccc2)c(OC)c1 | -2.1 | 9.4 | 11.5 | 3.1 | -4.6 | -4.4
COc1ccc(CN(CC2CCC(C(=O)O)CC2)C(=S)Nc2cc(C)cc(C)c2)cc1 (configuration not stated) | 5.2 | 7.2 | -9.1 | 4.4 | -4.9 | 18.5*
O=C(NC(=S)NNC(=O)c1cccs1)c1ccccc1 | -3.4 | 27.2* | 12.4 | 0.9 | -10.5 | -1.6
CCOCCCNC(=O)C(NC(=O)Cc1cccs1)c1ccc(C)cc1 (configuration not stated) | 2.5 | 8.7 | -4.2 | 0.2 | 5.8 | 21.0*
Cc1cnc(NC(=O)CSc2nnc(-c3ccncc3)n2C2CCCCC2)s1 | -0.5 | -10.1 | -5.0 | 0.8 | 0.6 | 33.4*
Cn1cc(Cl)c(C(=O)OCC(=O)Nc2cccc(Cl)c2)n1 | 0.5 | -1.8 | -13.4 | 6.4 | -0.9 | 6.9
CSc1nc(N)nc2c1ncn2CC(=O)N1CCN(Cc2c(C)cc(C)cc2C)CC1 | 2.6 | 31.9* | 7.2 | 13.4 | -15.2 | -7.0
Nc1nnc(SCC(=O)NC2CCCCCC2)s1 | 2.2 | -10.3 | -11.7 | -0.3 | 2.2 | 23.7*
SMILES | CHRM5 agonist | CHRM5 antagonist | M4 antag | M4 ag | M5 PAM | M4 PAM
Cc1ccc(CN2CC(N3CCN(C)CC3)CS2(=O)=O)cc1 (configuration not stated) | -2.3 | -0.4 | -5.4 | 0.7 | 3.2 | 8.9
COc1ccc(N2CC(C(=O)N3CCN(c4ccccc4)CC3)CC2=O)cc1 (configuration not stated) | -3.7 | 31.5* | 3.6 | 1.4 | -13.3 | 0.0
O=C(O)c1ccc(CSc2nnc(COc3ccccc3)o2)cc1 | 3.6 | 16.6 | 5.8 | 10.0 | -9.7 | -1.8
CC1Oc2ccccc2N(CC(=O)N2CCCc3ccccc32)C1=O (configuration not stated) | -5.4 | -5.3 | -6.6 | 3.1 | 4.4 | -0.3
C[C@H](CO)N1C[C@H](C)[C@H](CN(C)C(=O)Nc2ccc(C(C)(C)C)cc2)OCc2cnnn2CCCC1=O | -1.3 | -10.9 | -16.3 | 0.9 | 6.5 | 1.7
Cc1ccc(C2/C(=C(\O)c3c(C)nc4c(C)cccn34)C(=O)C(=O)N2CCN(C)C)o1 (configuration not stated) | 7.1 | 4.0 | -7.6 | 16.2 | -8.5 | -8.1
CCCN1C(=O)/C(=C/c2c(N3CCNC(=O)C3CC(=O)OCC)nc3c(C)cccn3c2=O)SC1=S (configuration not stated) | 25.5* | 22.4 | 13.0 | 12.1 | -23.8 | -10.4
O=C(NCC(c1ccco1)N1CCCCC1)c1ccc(S(=O)(=O)Nc2ccccc2)cc1 (configuration not stated) | -3.6 | -2.5 | 1.8 | 3.3 | 1.9 | -3.8
COc1ccc(-c2nc(CS(=O)(=O)CC(=O)NCc3ccc4c(c3)OCO4)c(C)o2)cc1 | -1.6 | -27.3 | -10.9 | 0.0 | 26.1* | 12.2
CCN(C(=O)COC(=O)c1c(-c2ccccc2)noc1C)C1CCS(=O)(=O)C1 (configuration not stated) | -1.2 | -4.5 | -1.4 | -0.2 | 5.3 | 2.6
O=C(Nc1ccc(Cl)c(Cl)c1)OCc1cncs1 | -3.5 | 17.2 | 20.0 | 8.3 | -9.7 | 2.1
Nc1cc(Cl)ccc1C(=O)OCC(=O)NCC1CCCO1 (configuration not stated) | 1.1 | -3.1 | -3.5 | 0.7 | 1.9 | 10.7
COc1ccccc1-c1sc2ccccc2c1-c1ccc(OCCN2CCCCC2)cc1 | -0.9 | -4.2 | 1.1 | 7.8 | 0.2 | -2.3
C/C(=N\NC(=O)c1cccc(C)c1)c1ccc(N2CCOCC2)cc1 | -2.4 | -10.0 | -19.6 | 2.5 | 18.5* | 3.3
O=C(CNC(=O)c1nc[nH]c1C(=O)N1CCc2ccccc2C1)OCc1ccccc1 | -5.8 | 27.0* | 28.8* | 20.2 | -29.9 | -7.4
CCN1C(=O)[C@H]2[C@@H](c3ccc(C)cc3)N3C(=O)N(c4ccc(C)cc4)C(=O)[C@@]3(Cc3ccccc3)[C@H]2C1=O | -0.2 | -4.4 | -24.5 | 4.7 | 6.5 | 18.0
O=c1oc2cc(O)ccc2cc1S(=O)(=O)c1ccccc1 | -2.4 | -12.3 | -13.0 | 1.0 | 4.6 | -0.1
Cc1sc2ncnc(NCC3COc4ccccc4O3)c2c1C (configuration not stated) | 1.4 | 38.3* | 32.1* | 10.7 | -17.0 | -12.3
COc1ccc(C2C(C(=O)O)CCC(=O)N2c2ccc(OC)cc2)cc1 (configuration not stated) | 0.6 | -5.2 | 2.0 | 1.6 | -4.4 | -3.8

Assay outcomes deposited in PubChem BioAssay by The Scripps Research Institute Molecular Screening Center.
